pIC50: −log10 of the molar value. Calls of active or inactive are those of the source. No cut-off for these calls is given here.
Columns and labels:
RPMI-8226 = experiment: Antiproliferative activity against human RPMI8226 cells incubated for 72 hrs by CCK8 cells; type: functional, cell-based; conditions: RPMI-8226, 72 h
Outline: (§1)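 CCK-8 proliferation assay. 10,000 cells per well were preincubated 24 h at 37 °C with 5% CO2, then given compound dissolved in DMSO and incubated 72 h. CCK-8 was added for 4 h and absorbance read at 450 nm. IC50 was taken from dose-response curves as mean ± SEM of at least three independent experiments, with paclitaxel as positive control. HepG2 and L-O2 were grown in DMEM/10% FBS; A549 and RPMI-8226 in RPMI 1640/10% FBS.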

HepG2 [1] = experiment: Antiproliferative activity against human HepG2 cells incubated for 72 hrs by CCK8 cells; type: functional, cell-based; conditions: HepG2, 72 h; outline: as §1
A549 = experiment: Antiproliferative activity against human A549 cells incubated for 72 hrs by CCK8 cells; type: functional, cell-based; conditions: A549, 72 h; outline: as §1
L02 = experiment: Cytotoxicity against human LO2 cells incubated for 72 hrs by CCK8 cells; type: cell-based; conditions: L02, 72 h; outline: as §1
PLC-PRF-5 [2] = experiment: Antiproliferative activity against human PLC/PRF/5 cells incubated for 72 hrs by CCK8 cells; type: functional, cell-based; conditions: PLC-PRF-5, 72 h
[3] = Selectivity index, ratio of IC50 for human LO2 cells to IC50 for human PLC/PRF/5 cells
Outline: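 L-O2 and PLC/PRF/5 cells were grown in DMEM with 10% FBS at 37 °C and 5% CO₂. For CCK-8 proliferation, 10,000 cells per well were pre-incubated 24 h, then exposed to compound in DMSO for 72 h. CCK-8 was added for 4 h and A450 read. IC50 came from dose–response curves; SI is IC50(L-O2)/IC50(PLC/PRF/5).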

HepG2 [4] = experiment: Inhibition of colony formation in human HepG2 cells at 0.1 to 1 uM incubated for 10 days by crystal violet staining based microscopic method; type: functional, cell-based
Outline: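 Five hundred cells plated per 30 mm dish and left 12 h. Medium with compound was added (0, 0.1, 0.5, 1 µM) or DMSO as negative control, and cells grew 10 days. Colonies were fixed in methanol 15 min, stained with 0.1% crystal violet 15 min, photographed and counted. Colony size was checked by microscope. Relative colony number is mean ± SD of ≥3 independent experiments.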

HepG2 [5] = experiment: Antiproliferative activity against human HepG2 cells incubated for 72 hrs in presence of oridonin by CCK8 cells; type: functional, cell-based; conditions: HepG2, 72 h
PLC-PRF-5 [6] = experiment: Antiproliferative activity against human PLC/PRF/5 cells incubated for 72 hrs in presence of oridonin by CCK8 cells; type: functional, cell-based; conditions: PLC-PRF-5, 72 h
PLC-PRF-5 [7] = experiment: Inhibition of colony formation in human PLC/PRF/5 cells assessed as decrease in colony size at 0.1 to 1 uM incubated for 10 days by crystal violet staining based microscopic method
PLC-PRF-5 [8] = experiment: Antitumour activity against human PLC/PRF/5 cells xenografted in nude mouse assessed as reduction in tumour weight at 10 mg/kg, iv administrated once every 3 days for 4 weeks relative to control; type: functional
Outline: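 PLC/PRF/5 xenograft. 2 × 10^7 cells in 0.2 mL saline were injected s.c. into the right forelimb of nude mice. At about 120 mm3, mice were randomized into 3 groups of 6 and dosed i.v. at 10 mg/kg once every three days for 4 weeks. Vehicle was 10% N-methylpyrrolidone/12% Tween-80/78% saline. Volume (a×b²/2) and body weight were recorded daily, and tumors were excised and weighed at the end.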

| pIC50 (RPMI-8226) | pIC50 (HepG2 [1]) | pIC50 (A549) | SMILES | other results |
| --- | --- | --- | --- | --- |
| < 4.00 | 4.49 | < 4.00 | C=C1C(=O)[C@]23[C@H](OC(=O)CCCCC4CCSS4)[C@H]1CC[C@H]2[C@@]12CO[C@]3(O)[C@@H](O)[C@@H]1C(C)(C)CC[C@@H]2O (some centres not stated) |  |
| 4.96 | 5.25 | 4.96 | C=C1C(=O)[C@]23[C@H](O)[C@H]1CC[C@H]2[C@@]12CO[C@@]3(O)[C@@H](O)[C@@H]1C(C)(C)CC[C@@H]2OC(C)=O |  |
| 5.17 | 5.09 | 4.96 | C=C1C(=O)[C@]23[C@H](OC(=O)c4ccc(F)c(NC(=O)c5ccc(OC)c(OCc6ccccc6)c5)c4)[C@H]1CC[C@H]2[C@@]12CO[C@]3(O)[C@@H](O)[C@@H]1C(C)(C)CC[C@@H]2O |  |
| 4.78 | 4.35 | 4.65 | C=C1C(=O)[C@]23[C@H](OC(=O)[C@@H]4OC(c5ccc(OC)cc5)N(C(=O)OC(C)(C)C)[C@H]4c4ccccc4)[C@H]1CC[C@H]2[C@@]12CO[C@]3(O)[C@@H](O)[C@@H]1C(C)(C)CC[C@@H]2O (some centres not stated) |  |
| 5.03 | 5.05 | 4.85 | C=C1C(=O)[C@]23[C@H](OC(=O)CCc4ccc(OC)cc4)[C@H]1CC[C@H]2[C@@]12CO[C@]3(O)[C@@H](O)[C@@H]1C(C)(C)CC[C@@H]2O |  |
| 4.80 | 4.56 | 4.51 | C=C1C(=O)[C@]23[C@H](OC(=O)c4cccnc4Cl)[C@H]1CC[C@H]2[C@@]12CO[C@]3(O)[C@@H](O)[C@@H]1C(C)(C)CC[C@@H]2O |  |
| 5.24 | 5.70 | 4.60 | C=C1C(=O)[C@]23[C@H](OC(=O)/C=C/c4ccc(OC)c(OC)c4)[C@H]1CC[C@H]2[C@@]12CO[C@]3(O)[C@@H](O)[C@@H]1C(C)(C)CC[C@@H]2O | pIC50 (L02): 5.73; pIC50 (PLC-PRF-5 [2]): 5.99; Ratio IC50 [3]: 1.8; inhibition (HepG2 [4]): Active |
| 5.22 | 5.22 | 5.06 | C=C1C(=O)[C@]23[C@H](OC(=O)/C=C/c4cc(OC)c(OC)c(OC)c4)[C@H]1CC[C@H]2[C@@]12CO[C@]3(O)[C@@H](O)[C@@H]1C(C)(C)CC[C@@H]2O |  |
| 4.91 | 4.90 | 4.96 | C=C1C(=O)[C@]23[C@H](OC(=O)CCc4cc(OC)c(OC)c(OC)c4)[C@H]1CC[C@H]2[C@@]12CO[C@]3(O)[C@@H](O)[C@@H]1C(C)(C)CC[C@@H]2O |  |
| 4.91 | 4.58 | 4.97 | C=C1C(=O)[C@]23[C@H](OC(=O)c4cc(F)ccc4F)[C@H]1CC[C@H]2[C@@]12CO[C@]3(O)[C@@H](O)[C@@H]1C(C)(C)CC[C@@H]2O |  |
| 5.82 | 6.74 | 6.41 | CC(=O)O[C@H]1C(=O)[C@@]2(C)[C@H]([C@H](OC(=O)c3ccccc3)[C@]3(O)C[C@H](OC(=O)[C@H](O)[C@@H](NC(=O)c4ccccc4)c4ccccc4)C(C)=C1C3(C)C)[C@]1(OC(C)=O)CO[C@@H]1C[C@@H]2O [PACLITAXEL] |  |
| 5.06 | 5.01 | 4.94 | C=C1C(=O)[C@]23[C@H](OC(=O)c4ccc(OC)c(OCCBr)c4)[C@H]1CC[C@H]2[C@@]12CO[C@]3(O)[C@@H](O)[C@@H]1C(C)(C)CC[C@@H]2O |  |
| 4.89 | 4.91 | 4.98 | C=C1C(=O)[C@]23[C@H](O)[C@H]1CC[C@H]2[C@@]12CO[C@]3(O)[C@@H](OC(C)=O)[C@@H]1C(C)(C)CC[C@@H]2OC(C)=O |  |
| 4.96 | 5.06 | 4.43 | C=C1C(=O)[C@]23[C@H](OC(=O)Cc4cc(OC)c(OC)c(OC)c4)[C@H]1CC[C@H]2[C@@]12CO[C@]3(O)[C@@H](O)[C@@H]1C(C)(C)CC[C@@H]2O |  |
| 4.83 | 4.81 | 4.91 | C=C1C(=O)[C@]23[C@H](OC(=O)c4ccc(F)c(F)c4F)[C@H]1CC[C@H]2[C@@]12CO[C@]3(O)[C@@H](O)[C@@H]1C(C)(C)CC[C@@H]2O |  |
|  | 6.01 |  | C=C1C(=O)[C@]23[C@H](OC(=O)[C@H](CC(C)C)NC(=O)OC(C)(C)C)[C@H]1CC[C@H]2[C@@]12CO[C@]3(O)[C@@H](O)[C@@H]1C(C)(C)CC[C@@H]2O | pIC50 (L02): 5.20; pIC50 (PLC-PRF-5 [2]): 5.57; Ratio IC50 [3]: 2.4; inhibition (HepG2 [4]): Active |
| 5.30 | 5.25 | 4.78 | C=C1C(=O)[C@]23[C@H](OC(=O)c4ccc(CCl)cc4)[C@H]1CC[C@H]2[C@@]12CO[C@]3(O)[C@@H](O)[C@@H]1C(C)(C)CC[C@@H]2O |  |
|  | 5.68 |  | C=C1C(=O)[C@@]23C(=O)[C@H]4OC[C@]5([C@@H](OC(C)=O)CCC(C)(C)[C@@H]45)[C@@H]2CC[C@@H]1[C@H]3O |  |
| 4.76 | 4.79 | 4.85 | C=C1C(=O)[C@]23[C@H](OC(=O)c4ccc(OCc5ccccc5)cc4F)[C@H]1CC[C@H]2[C@@]12CO[C@]3(O)[C@@H](O)[C@@H]1C(C)(C)CC[C@@H]2O |  |
|  | < 4.00 |  | COc1ccc(/C=C/C(=O)O)cc1 [4-METHOXYCINNAMIC ACID] | pIC50 (PLC-PRF-5 [2]): < 4.00; pIC50 (HepG2 [5]): 5.07; pIC50 (PLC-PRF-5 [6]): 5.18 |
| 5.00 | 5.02 | 4.64 | C=C1C(=O)[C@]23[C@H](OC(=O)CCc4ccc(OC)c(OC)c4)[C@H]1CC[C@H]2[C@@]12CO[C@]3(O)[C@@H](O)[C@@H]1C(C)(C)CC[C@@H]2O |  |
| 5.03 | 5.09 | 4.52 | C=C1C(=O)[C@]23[C@H](O)[C@H]1CC[C@H]2[C@@]12CO[C@]3(O)[C@@H](O)[C@@H]1C(C)(C)CC[C@@H]2O [ORIDONIN] | pIC50 (L02): 4.76; pIC50 (PLC-PRF-5 [2]): 5.13; Ratio IC50 [3]: 2.4; inhibition (HepG2 [4]): Active; inhibition (PLC-PRF-5 [7]): Active; Activity (PLC-PRF-5 [8]): inactive |
| 4.72 | 5.42 | 4.76 | C=C1C(=O)[C@]23[C@H](OC(=O)c4ccc(F)c(NC(=O)Cc5ccc(OC)c(OC)c5)c4)[C@H]1CC[C@H]2[C@@]12CO[C@]3(O)[C@@H](O)[C@@H]1C(C)(C)CC[C@@H]2O |  |
| 4.98 | 5.18 | 4.68 | C=C1C(=O)[C@]23[C@H](OC(=O)c4ccc(F)c(NC(=O)c5ccc(OC(F)(F)F)cc5)c4)[C@H]1CC[C@H]2[C@@]12CO[C@]3(O)[C@@H](O)[C@@H]1C(C)(C)CC[C@@H]2O |  |
| 4.45 | 4.44 | 4.76 | C=C1C(=O)[C@]23[C@H](OC(=O)c4ccc(C#N)cc4)[C@H]1CC[C@H]2[C@@]12CO[C@]3(O)[C@@H](O)[C@@H]1C(C)(C)CC[C@@H]2O |  |
| 4.86 | 5.27 | 4.98 | C=C1C(=O)[C@@]23C(=O)[C@@H](OC(C)=O)[C@@H]4C(C)(C)CC[C@H](OC(C)=O)[C@@]4(COC(C)=O)[C@@H]2CC[C@@H]1[C@H]3OC(C)=O |  |
| 4.84 | 5.51 | 4.83 | C=C1C(=O)[C@]23[C@H](OC(=O)c4ccc(F)cc4)[C@H]1CC[C@H]2[C@@]12CO[C@]3(O)[C@@H](O)[C@@H]1C(C)(C)CC[C@@H]2O |  |
